According to ChEMBL document CHEMBL5338825, “Structure-Based Discovery of Inhibitors of the SARS-CoV-2 Nsp14 N7-Methyltransferase” (J Med Chem, 2023):
Active and inactive are the calls of the source.

Tests used:
[1] = molecular target: Protein arginine N-methyltransferase 6 (Homo sapiens) (UniProt Q96LA8); assay: Inhibition of human PRMT6 using biotin-tagged Histone H4 and 3H-SAM as substrate at 10 uM incubated for 1 hrs by TopCount scintillation proximity assay relative to control
Method in brief: (§1)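 Human methyltransferase panel, radiometric assays. Each compound tested at a single 10 μM concentration in triplicate. Enzymes inhibited by more than 50% were taken on to concentration–response.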

[2] = molecular target: Histone-lysine N-methyltransferase ASH1L (Homo sapiens) (UniProt Q9NR48); assay: Inhibition of human ASH1L using chicken nucleosome and 3H-SAM as substrate at 10 uM incubated for 1 hrs by TopCount scintillation proximity assay relative to control; method in brief: as §1
[3] = molecular target: Protein arginine N-methyltransferase 9 (Homo sapiens) (UniProt Q6P2P2); assay: Inhibition of human PRMT9 using biotin-tagged SAP145 and 3H-SAM as substrate at 10 uM incubated for 1 hrs by TopCount scintillation proximity assay relative to control; method in brief: as §1
[4] = molecular target: Histone-lysine N-methyltransferase SETD2 (Homo sapiens) (UniProt Q9BYW2); assay: Inhibition of human SETD2 using biotin-tagged Histone H3 and 3H-SAM as substrate at 10 uM incubated for 1 hrs by TopCount scintillation proximity assay relative to control
Method in brief: (§2)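 Selectivity panel against human SAM-dependent methyltransferases, radiometric format. Single test concentration of 10 μM, triplicate, read as percent inhibition.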

[5] = molecular target: Histone-lysine N-methyltransferase SETDB1 (Homo sapiens) (UniProt Q15047); assay: Inhibition of human SETDB1 using biotin-tagged Histone H3 and 3H-SAM as substrate at 10 uM incubated for 1 hrs by TopCount scintillation proximity assay relative to control; method in brief: as §2
[6] = molecular target: N-lysine methyltransferase KMT5A (Homo sapiens) (UniProt Q9NQR1); assay: Inhibition of human SETD8 using biotin-tagged Histone H4 and 3H-SAM as substrate at 10 uM incubated for 1 hrs by TopCount scintillation proximity assay relative to control; method in brief: as §2
[7] = molecular target: Histone-lysine N-methyltransferase SMYD3 (Homo sapiens) (UniProt Q9H7B4); assay: Inhibition of human SMYD3 using biotin-tagged MAP3K2 and 3H-SAM as substrate at 10 uM incubated for 1 hrs by TopCount scintillation proximity assay relative to control; method in brief: as §2
Bacteria = assay: Inhibition of beta-lactamase AmpC (unknown origin) pre-incubated with compound for 5 mins followed by substrate addition and measured after 1.5 mins by absorbance based plate reader analysis; conditions: time 6.5 min
Method in brief: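 AmpC at 2 nM preincubated 5 min with compound at room temperature in 50 mM KPi, pH 7.0, with 1% v/v DMSO. Started with 50 μM CENTA (read at 405 nm) or 50 μM nitrocefin (read at 490 nm), monitored 1 min 30 s. Initial rate taken as % of DMSO control. Top concentration in triplicate; eight-point half-log curves in triplicate where inhibition exceeded 40%.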

[8] = molecular target: Histone-lysine N-methyltransferase, H3 lysine-36 specific (Homo sapiens) (UniProt Q96L73); assay: Inhibition of human NSD1 using chicken nucleosome and 3H-SAM as substrate at 10 uM incubated for 1 hrs by TopCount scintillation proximity assay relative to control; method in brief: as §1
[9] = molecular target: Histone-lysine N-methyltransferase SUV39H1 (Homo sapiens) (UniProt O43463); assay: Inhibition of human SUV39H1 using Biotin-tagged histone H3 and 3H-SAM as substrate at 10 uM incubated for 1 hrs by TopCount scintillation proximity assay relative to control; method in brief: as §2
[10] = molecular target: Histone-lysine N-methyltransferase SUV39H2 (Homo sapiens) (UniProt Q9H5I1); assay: Inhibition of human SUV39H2 using Biotin-tagged histone H3 and 3H-SAM as substrate at 10 uM incubated for 1 hrs by TopCount scintillation proximity assay relative to control; method in brief: as §2
[11] = molecular target: Histone-lysine N-methyltransferase 2A (Homo sapiens, UniProt Q03164); assay: Inhibition of human MLL1 using biotin-tagged Histone H3 and 3H-SAM as substrate at 10 uM incubated for 1 hrs by TopCount scintillation proximity assay relative to control; method in brief: as §1
[12] = molecular target: Histone-arginine methyltransferase CARM1 (Homo sapiens) (UniProt Q86X55); assay: Inhibition of human PRMT4 using biotin-tagged Histone H3 and 3H-SAM as substrate at 10 uM incubated for 1 hrs by TopCount scintillation proximity assay relative to control; method in brief: as §1
[13] = molecular target: Protein arginine N-methyltransferase 7 (Homo sapiens) (UniProt Q9NVM4); assay: Inhibition of human PRMT7 using biotin-tagged Histone H2B and 3H-SAM as substrate at 10 uM incubated for 1 hrs by TopCount scintillation proximity assay relative to control; method in brief: as §1
[14] = molecular target: N-lysine methyltransferase SMYD2 (Homo sapiens) (UniProt Q9NRG4); assay: Inhibition of human SMYD2 using biotin-tagged p53 and 3H-SAM as substrate at 10 uM incubated for 1 hrs by TopCount scintillation proximity assay relative to control; method in brief: as §2

Measured: inhibition

Sequence of Protein arginine N-methyltransferase 9 (Homo sapiens) (Q6P2P2 whole entry): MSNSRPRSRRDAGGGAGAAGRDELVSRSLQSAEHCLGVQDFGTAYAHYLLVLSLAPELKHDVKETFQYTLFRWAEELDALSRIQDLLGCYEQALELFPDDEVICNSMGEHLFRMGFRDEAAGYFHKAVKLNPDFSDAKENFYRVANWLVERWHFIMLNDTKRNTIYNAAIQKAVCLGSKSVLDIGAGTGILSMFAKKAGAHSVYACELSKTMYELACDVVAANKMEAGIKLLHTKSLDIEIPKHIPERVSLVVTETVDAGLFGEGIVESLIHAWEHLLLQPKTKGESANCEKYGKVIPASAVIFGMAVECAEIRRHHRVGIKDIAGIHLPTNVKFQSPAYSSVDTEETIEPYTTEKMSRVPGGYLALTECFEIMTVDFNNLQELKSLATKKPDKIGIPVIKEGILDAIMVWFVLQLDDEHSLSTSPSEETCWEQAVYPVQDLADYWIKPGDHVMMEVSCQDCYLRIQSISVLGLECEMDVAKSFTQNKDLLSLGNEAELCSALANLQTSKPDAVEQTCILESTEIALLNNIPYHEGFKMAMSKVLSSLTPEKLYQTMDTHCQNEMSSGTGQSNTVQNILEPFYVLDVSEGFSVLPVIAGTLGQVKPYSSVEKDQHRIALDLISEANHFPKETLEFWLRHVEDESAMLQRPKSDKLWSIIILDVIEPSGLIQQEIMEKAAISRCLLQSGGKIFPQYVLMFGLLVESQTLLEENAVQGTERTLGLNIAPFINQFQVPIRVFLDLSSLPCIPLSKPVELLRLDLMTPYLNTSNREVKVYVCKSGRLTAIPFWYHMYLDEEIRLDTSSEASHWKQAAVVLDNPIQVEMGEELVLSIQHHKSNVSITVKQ
Sequence of Protein arginine N-methyltransferase 6 (Homo sapiens) (Q96LA8 whole entry, looked up): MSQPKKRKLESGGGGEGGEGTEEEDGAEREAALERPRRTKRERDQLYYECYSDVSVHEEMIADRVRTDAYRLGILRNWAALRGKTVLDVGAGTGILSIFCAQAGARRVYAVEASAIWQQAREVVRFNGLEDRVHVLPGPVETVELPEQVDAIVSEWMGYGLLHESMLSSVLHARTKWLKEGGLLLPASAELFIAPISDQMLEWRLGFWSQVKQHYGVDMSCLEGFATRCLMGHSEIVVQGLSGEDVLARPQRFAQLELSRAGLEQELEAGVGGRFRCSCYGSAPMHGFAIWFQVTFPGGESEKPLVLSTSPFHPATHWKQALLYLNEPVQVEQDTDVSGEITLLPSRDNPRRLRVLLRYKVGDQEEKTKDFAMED
Sequence of N-lysine methyltransferase KMT5A (Homo sapiens) (Q9NQR1 whole entry): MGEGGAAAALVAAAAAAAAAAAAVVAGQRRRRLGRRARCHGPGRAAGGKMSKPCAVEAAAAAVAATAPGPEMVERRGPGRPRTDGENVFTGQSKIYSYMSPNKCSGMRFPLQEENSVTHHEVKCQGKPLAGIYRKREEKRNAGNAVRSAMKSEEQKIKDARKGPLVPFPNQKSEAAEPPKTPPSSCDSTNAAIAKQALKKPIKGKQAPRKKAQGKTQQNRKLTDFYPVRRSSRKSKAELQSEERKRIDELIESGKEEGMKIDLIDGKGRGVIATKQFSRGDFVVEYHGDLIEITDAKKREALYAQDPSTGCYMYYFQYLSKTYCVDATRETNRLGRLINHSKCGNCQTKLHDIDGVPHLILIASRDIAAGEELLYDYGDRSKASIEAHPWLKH
Sequence of Histone-lysine N-methyltransferase SUV39H1 (Homo sapiens) (O43463 whole entry): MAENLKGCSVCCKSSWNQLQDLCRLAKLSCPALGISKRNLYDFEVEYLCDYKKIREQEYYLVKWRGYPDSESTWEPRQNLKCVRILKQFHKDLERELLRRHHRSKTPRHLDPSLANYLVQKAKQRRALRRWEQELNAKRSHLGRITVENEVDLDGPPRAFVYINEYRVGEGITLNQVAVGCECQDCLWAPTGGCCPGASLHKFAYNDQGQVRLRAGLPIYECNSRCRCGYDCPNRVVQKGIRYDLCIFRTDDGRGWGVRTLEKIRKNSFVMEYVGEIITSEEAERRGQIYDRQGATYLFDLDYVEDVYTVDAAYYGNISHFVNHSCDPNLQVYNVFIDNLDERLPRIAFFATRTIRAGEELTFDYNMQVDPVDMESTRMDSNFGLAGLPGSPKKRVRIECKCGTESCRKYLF
Sequence of Histone-lysine N-methyltransferase SUV39H2 (Homo sapiens) (Q9H5I1 whole entry): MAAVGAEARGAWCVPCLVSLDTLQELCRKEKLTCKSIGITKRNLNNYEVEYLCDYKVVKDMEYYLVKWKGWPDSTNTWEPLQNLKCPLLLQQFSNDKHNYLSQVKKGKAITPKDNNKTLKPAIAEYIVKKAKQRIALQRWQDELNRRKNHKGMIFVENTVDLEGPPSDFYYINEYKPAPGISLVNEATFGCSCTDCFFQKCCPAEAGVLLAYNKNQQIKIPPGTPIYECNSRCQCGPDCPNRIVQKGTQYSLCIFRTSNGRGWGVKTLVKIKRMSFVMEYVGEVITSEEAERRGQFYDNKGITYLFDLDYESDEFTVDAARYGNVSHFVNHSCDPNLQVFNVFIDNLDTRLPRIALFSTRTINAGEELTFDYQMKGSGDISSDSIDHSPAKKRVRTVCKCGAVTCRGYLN
Sequence of Protein arginine N-methyltransferase 7 (Homo sapiens) (Q9NVM4 whole entry): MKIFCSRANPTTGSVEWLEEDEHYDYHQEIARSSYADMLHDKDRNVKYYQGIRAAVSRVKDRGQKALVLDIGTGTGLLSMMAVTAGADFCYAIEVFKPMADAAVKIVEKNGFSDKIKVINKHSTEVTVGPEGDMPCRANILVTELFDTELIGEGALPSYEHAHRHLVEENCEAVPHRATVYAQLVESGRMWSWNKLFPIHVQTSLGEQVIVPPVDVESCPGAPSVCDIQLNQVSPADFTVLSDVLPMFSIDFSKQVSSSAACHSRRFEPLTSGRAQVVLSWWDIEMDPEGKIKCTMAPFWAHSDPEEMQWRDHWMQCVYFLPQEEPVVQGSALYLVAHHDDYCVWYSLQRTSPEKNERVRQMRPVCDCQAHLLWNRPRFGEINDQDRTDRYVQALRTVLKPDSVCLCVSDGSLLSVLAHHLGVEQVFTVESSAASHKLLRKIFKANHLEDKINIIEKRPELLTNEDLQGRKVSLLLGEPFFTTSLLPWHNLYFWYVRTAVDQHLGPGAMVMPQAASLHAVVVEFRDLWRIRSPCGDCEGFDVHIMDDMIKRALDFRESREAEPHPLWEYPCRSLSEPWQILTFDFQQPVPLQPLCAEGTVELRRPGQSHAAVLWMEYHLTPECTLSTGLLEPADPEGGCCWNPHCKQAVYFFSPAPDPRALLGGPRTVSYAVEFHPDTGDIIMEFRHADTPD
Sequence of Histone-lysine N-methyltransferase SMYD3 (Homo sapiens) (Q9H7B4 whole entry): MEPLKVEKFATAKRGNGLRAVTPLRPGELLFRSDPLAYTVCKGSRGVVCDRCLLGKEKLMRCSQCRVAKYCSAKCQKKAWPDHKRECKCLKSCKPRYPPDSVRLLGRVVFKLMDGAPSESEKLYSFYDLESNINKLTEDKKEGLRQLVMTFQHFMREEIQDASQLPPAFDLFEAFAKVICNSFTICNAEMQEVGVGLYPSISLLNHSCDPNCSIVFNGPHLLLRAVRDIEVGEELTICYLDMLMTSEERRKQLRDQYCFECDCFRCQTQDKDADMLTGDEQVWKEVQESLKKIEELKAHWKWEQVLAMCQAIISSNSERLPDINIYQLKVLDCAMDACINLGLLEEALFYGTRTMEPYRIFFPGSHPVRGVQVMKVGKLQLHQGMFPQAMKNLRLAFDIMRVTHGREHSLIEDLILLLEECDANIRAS
Sequence of Histone-arginine methyltransferase CARM1 (Homo sapiens) (Q86X55 whole entry): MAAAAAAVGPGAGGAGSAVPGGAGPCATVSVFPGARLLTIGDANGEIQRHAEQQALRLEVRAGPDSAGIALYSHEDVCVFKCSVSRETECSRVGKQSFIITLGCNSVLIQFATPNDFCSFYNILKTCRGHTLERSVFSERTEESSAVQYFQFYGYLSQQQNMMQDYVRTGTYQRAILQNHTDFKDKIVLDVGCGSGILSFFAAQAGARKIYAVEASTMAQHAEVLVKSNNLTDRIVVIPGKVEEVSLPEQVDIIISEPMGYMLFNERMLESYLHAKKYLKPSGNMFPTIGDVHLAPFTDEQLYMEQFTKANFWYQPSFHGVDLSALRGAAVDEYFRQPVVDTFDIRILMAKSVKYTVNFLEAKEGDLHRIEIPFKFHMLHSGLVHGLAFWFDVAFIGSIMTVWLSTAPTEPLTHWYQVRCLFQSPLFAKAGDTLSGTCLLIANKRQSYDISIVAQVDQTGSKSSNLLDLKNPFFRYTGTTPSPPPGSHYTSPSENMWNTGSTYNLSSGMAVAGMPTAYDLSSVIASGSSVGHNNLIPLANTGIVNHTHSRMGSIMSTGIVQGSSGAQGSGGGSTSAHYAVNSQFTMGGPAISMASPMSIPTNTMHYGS
Sequence of N-lysine methyltransferase SMYD2 (Homo sapiens) (Q9NRG4 whole entry): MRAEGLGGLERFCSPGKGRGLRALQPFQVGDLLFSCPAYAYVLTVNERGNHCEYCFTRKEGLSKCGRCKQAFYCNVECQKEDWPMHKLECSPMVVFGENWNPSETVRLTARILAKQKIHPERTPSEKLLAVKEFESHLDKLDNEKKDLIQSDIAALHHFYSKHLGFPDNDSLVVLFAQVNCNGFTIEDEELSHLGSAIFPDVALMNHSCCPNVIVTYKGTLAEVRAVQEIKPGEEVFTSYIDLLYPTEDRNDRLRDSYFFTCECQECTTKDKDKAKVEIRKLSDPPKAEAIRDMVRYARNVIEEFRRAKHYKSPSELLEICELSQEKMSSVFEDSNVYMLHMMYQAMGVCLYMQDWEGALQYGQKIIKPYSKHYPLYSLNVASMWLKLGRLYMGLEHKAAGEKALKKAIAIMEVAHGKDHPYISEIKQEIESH

Cc1c(C(=O)/C=C/c2ccc(O)c([N+](=O)[O-])c2)c(C#N)c2n1CCC2
active: Bacteria
< 50%: [1] | [2] | [3] | [4] | [5] | [6] | [7] | [8] | [9] | [10] | [11] | [12] | [13] | [14]
